Assay results taken from ChEMBL document CHEMBL3124788, “Identification of human presequence protease (hPreP) agonists for the treatment of Alzheimer's disease” (Eur J Med Chem, 2014).
Active and inactive are the calls of the source. The calls are words filed in the database; no cut-off is given here.

Assays:
[1] = target: T1, Presequence protease, mitochondrial (Homo sapiens, UniProt Q5JRX3); assay: Agonist activity at human PreP assessed as degradation of fluorogenic substrate V measured for 10 mins by fluorometric analysis
T1 sequence (Q5JRX3 whole entry): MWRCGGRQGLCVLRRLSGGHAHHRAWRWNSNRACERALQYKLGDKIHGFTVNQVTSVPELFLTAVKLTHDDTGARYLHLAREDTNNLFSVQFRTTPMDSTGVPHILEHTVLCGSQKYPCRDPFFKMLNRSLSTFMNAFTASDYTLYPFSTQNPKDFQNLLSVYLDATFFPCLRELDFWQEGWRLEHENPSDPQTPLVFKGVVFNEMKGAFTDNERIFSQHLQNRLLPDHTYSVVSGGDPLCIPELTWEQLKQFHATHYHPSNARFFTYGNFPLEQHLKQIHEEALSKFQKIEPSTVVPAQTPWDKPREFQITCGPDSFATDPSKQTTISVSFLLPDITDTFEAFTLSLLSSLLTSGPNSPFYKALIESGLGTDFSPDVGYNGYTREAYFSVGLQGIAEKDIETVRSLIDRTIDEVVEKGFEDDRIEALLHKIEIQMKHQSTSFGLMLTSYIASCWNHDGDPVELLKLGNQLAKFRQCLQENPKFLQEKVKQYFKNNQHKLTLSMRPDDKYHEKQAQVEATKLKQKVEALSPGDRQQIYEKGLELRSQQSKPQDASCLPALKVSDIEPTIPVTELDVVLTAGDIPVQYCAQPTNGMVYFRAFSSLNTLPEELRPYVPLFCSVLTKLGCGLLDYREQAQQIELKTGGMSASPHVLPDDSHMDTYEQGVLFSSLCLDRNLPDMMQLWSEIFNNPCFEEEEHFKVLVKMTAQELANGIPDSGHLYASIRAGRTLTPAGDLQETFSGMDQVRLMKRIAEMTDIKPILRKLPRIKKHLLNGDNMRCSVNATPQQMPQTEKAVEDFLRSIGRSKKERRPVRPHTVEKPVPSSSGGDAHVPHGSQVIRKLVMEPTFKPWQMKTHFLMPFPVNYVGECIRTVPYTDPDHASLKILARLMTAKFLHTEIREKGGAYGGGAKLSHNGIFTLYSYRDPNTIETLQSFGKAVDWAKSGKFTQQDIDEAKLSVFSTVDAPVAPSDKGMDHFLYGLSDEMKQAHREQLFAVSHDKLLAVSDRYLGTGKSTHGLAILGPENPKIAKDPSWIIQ

[2] = target: T2, Presequence protease, mitochondrial (Homo sapiens) (UniProt Q5JRX3); assay: Agonist activity at human PreP assessed as degradation of biotin-labeled amyloid beta (1 to 42) after 2.5 hrs by Immunoblotting assay relative to control
T2 sequence (whole entry): T1 sequence (Q5JRX3 whole entry)
Summary of the method: (§1)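 Biotin-labeled Aβ(1–42) (0.02 μg) incubated 2.5 h with 1 μg purified hPreP in 20 mM HEPES-KOH pH 8.0 with 10 mM MgCl2, compound 0.00001–100 μM. Products were run on 12% Bis-Tris gel and transferred to nitrocellulose. Membrane dried and blocked in 2% milk-PBS, then probed with ExtrAvidin peroxidase and ECL. Degradation measured relative to enzyme alone. EC50 from nonlinear log(agonist) vs normalized response regression.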

[3] = target: T2, Presequence protease, mitochondrial (Homo sapiens); assay: Agonist activity at human PreP assessed as degradation of ATP synthase pF1beta subunit (2 to 54) after 2.5 hrs by Immunoblotting assay
[4] = target: T2, Presequence protease, mitochondrial (Homo sapiens); assay: Agonist activity at human PreP assessed as degradation of biotin-labeled amyloid beta (1 to 42) up to 1 uM after 2.5 hrs by Immunoblotting assay; summary of the method: as §1
[5] = target: T2, Presequence protease, mitochondrial (Homo sapiens); assay: Agonist activity at human PreP assessed as degradation of ATP synthase pF1beta subunit (2 to 56) after 2.5 hrs by Immunoblotting assay relative to control; details: in the assay text read “(2 to 54)” for “(2 to 56)”
Summary of the method: (§2)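 Purified human PreP (1 μg) incubated with biotin-labeled pF1β (2–54) presequence peptide (0.02 μg) in 20 mM HEPES-KOH pH 8.0, 10 mM MgCl2, with compound at 0.00001–100 μM, for 2.5 h. Reactions were stopped with sample buffer and resolved on 12% Bis-Tris gel. Blot probed with anti-F1β (1:2000), HRP anti-rabbit, ECL. Bands quantified by densitometry versus hPreP alone. EC50 from nonlinear log(agonist) vs normalized response fit.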

[6] = target: T2, Presequence protease, mitochondrial (Homo sapiens); assay: Agonist activity at human PreP assessed as degradation of fluorogenic substrate V at 1 uM measured for 10 mins by fluorometric analysis
[7] = target: T1, Presequence protease, mitochondrial; assay: Agonist activity at human PreP assessed as degradation of ATP synthase pF1beta subunit (2 to 56) after 2.5 hrs by Immunoblotting assay; details: in the assay text read “(2 to 54)” for “(2 to 56)”; summary of the method: as §2
[8] = target: T2, Presequence protease, mitochondrial (Homo sapiens); assay: (§3) Agonist activity at human PreP assessed as degradation of biotin-labeled amyloid beta (1 to 42) after 2.5 hrs by Immunoblotting assay; summary of the method: as §1
[9] = target: T1, Presequence protease, mitochondrial; assay: as §3; summary of the method: as §1
[10] = target: T2, Presequence protease, mitochondrial (Homo sapiens); assay: Agonist activity at human PreP assessed as degradation of ATP synthase pF1beta subunit (2 to 54) at 1 uM after 2.5 hrs by Immunoblotting assay

With `O=[N+]([O-])c1ccc2c(c1)N(Cc1cc(Br)ccc1O)C(c1cc(Br)ccc1O)N2Cc1cc(Br)ccc1O` (stereo not given) the EC50 [1] was 57 nM, the Activity [2] was 54% and the Activity [3] was “Dose-dependent effect”. The Activity [4] was “Active”, the Activity [5] was 55% and the fold change (FC) [6] was 1.8. The EC50 [7] was 601 nM, the Activity [8] was “Dose-dependent effect” and the EC50 [9] was 402 nM. The Activity [10] was “Active”.
